Data as given in ChEMBL document CHEMBL1128324, “Synthesis and antitumor activity of 4- and 5-substituted derivatives of isoquinoline-1-carboxaldehyde thiosemicarbazone” (1995).
Values joined by “and” are separate entries in the source; they are usually repeats but may differ in a detail not shown here. Equal values may be shown once.

Columns and labels:
Type in all cases: functional
Mus musculus [1] = organism: Mus musculus; assay: antineoplastic activity on the survival time of mice bearing L1210 leukemia. Average weight change of mice from onset to termination of drug treatment.
Outline: (§1)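 L1210 leukemia-bearing CD2F1 mice, 5-10 per group, received the drug as an ip suspension once daily for 6 consecutive days, starting 24 h after tumor implantation. %T/C is treated over control survival time ×100. Average weight change is measured from the onset to the termination of treatment.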

Mus musculus [2] = organism: Mus musculus; assay: antineoplastic activity on the survival time of mice bearing L1210 leukemia.% T/C represents the ratio of the survival time of treated to control mice * 100.; outline: as §1
Mus musculus [3] = organism: Mus musculus; assay: antineoplastic activity on the survival time of mice bearing L1210 leukemia. Daily dosage of the compound.; outline: as §1
Bos taurus = organism: Bos taurus; assay: Effect on rate of glucuronidation of the hydroxyl group by bovine UDP-glucuronyltransferase
Outline: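 UDP formed during glucuronidation was measured by a coupled enzymatic assay, and the rate was calculated from NADH absorbance using an extinction coefficient of 6.22 × 10^6 cm2 mol-1. Test agents were dissolved in DMSO at final concentrations of 0.5 mM (hydroxyl-substituted pyridines) and 0.1 mM (hydroxyl-substituted isoquinolines). Model compounds lacking the thiosemicarbazone group were used because thiosemicarbazones interfere with the absorbance.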

Mus musculus [4] = organism: Mus musculus; assay: Survival time of mice(out of 5) bearing L1210 leukemia. Long term survivors are the number of mice that survived for >60 days relative to the total number of treated mice.
Outline: (§2)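 CD2F1 mice bearing L1210 leukemia, 5-10 per group. Drug was given ip as a suspension twice daily (about 12 h apart) for 6 consecutive days, starting 24 h after tumor implantation. Mean survival counts only mice dying before day 60. Survivors beyond 60 days are scored as long-term. Body-weight change is measured from the start to the end of therapy.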

Mus musculus [5] = organism: Mus musculus; assay: The compound was tested for antineoplastic activity on the survival time of mice bearing L1210 leukemia. Average survival time includes only those mice that died prior to day 60.; outline: as §2
Mus musculus [6] = organism: Mus musculus; assay: The compound was tested for antineoplastic activity on the survival time of mice bearing L1210 leukemia. Average weight change of mice from onset to termination of therapy.; outline: as §2
Mus musculus [7] = organism: Mus musculus; assay: The compound was tested for antineoplastic activity on the survival time of mice bearing L1210 leukemia. Optimum daily dosage of the compound.
Mus musculus [8] = organism: Mus musculus; assay: The compound was tested for antineoplastic activity on the survival time of mice bearing L1210 leukemia.% T/C represents the ratio of the survival time of treated to control mice * 100.

Compound	Average weight change (Mus musculus [1])	T/C (Mus musculus [2])	Relative rate (Bos taurus)	further results
CNc1cnc(/C=N\N=C(\N)S)c2ccccc12	1% and 3% and 8%	177% and 159% and 179%		
NCCNc1cnc(/C=N\N=C(\N)S)c2ccccc12	-4.6% and -5%	145% and 120% and 116%		Dose (Mus musculus [3]): 60 mg/kg and 40 mg/kg and 20 mg/kg
Cc1cc(C)c(O)cn1			1	
Cc1ncc(C)c2c(O)cccc12			0.08	
N/C(S)=N/N=C/c1ccc(N)cn1	-18% and -2.8% and 0%	129% and 140% and 138%		Long-term survivors (Mus musculus [4]): 1; Average survival (Mus musculus [5]): 19.2 days; Average weight (Mus musculus [6]): -7.6%; Dose (Mus musculus [7]): 20 mg/kg; T/C (Mus musculus [8]): 234%
Cc1ccc(O)cn1			0.59	
N/C(S)=N/N=C\c1ncc(N)c2ccccc12	3.2% and 3.6% and 3%	177% and 174% and 162%		Long-term survivors (Mus musculus [4]): 3; Average survival (Mus musculus [5]): 13.5 days; Average weight (Mus musculus [6]): -7.8%; Dose (Mus musculus [7]): 40 mg/kg; T/C (Mus musculus [8]): 165%
Cc1nccc2c(O)cccc12			1	
Oc1cccc2cnccc12			0.45	
Cc1ncccc1O			0.65	
Cc1ccnc(C)c1O			0.81	
N/C(S)=N/N=C\c1ncc(N2CCOCC2)c2c(N)cccc12	2% and 7.3% and 6.8%	138% and 141% and 149%		
